The source of these data is ChEMBL document CHEMBL4177662, “Phosphamide-containing diphenylpyrimidine analogues (PA-DPPYs) as potent focal adhesion kinase (FAK) inhibitors with enhanced activity against pancreatic cancer cell lines” (Bioorg Med Chem, 2017).

The subject of assay [1] is ASPC1. Nature of the assay: Cell cycle arrest in human Aspc-1 cells assessed as accumulation at G0/G1 phase at 5 uM after 72 hrs by propidium iodide staining-based flow cytometry (reference value: 39.41%). It is filed as functional. In general terms: Flow cytometry measures light scatter and fluorescence of single cells or particles in a stream.
Assay [2] concerns the target T1, Tyrosine-protein kinase JAK3 (Homo sapiens) (UniProt P52333).
T1 sequence (whole entry): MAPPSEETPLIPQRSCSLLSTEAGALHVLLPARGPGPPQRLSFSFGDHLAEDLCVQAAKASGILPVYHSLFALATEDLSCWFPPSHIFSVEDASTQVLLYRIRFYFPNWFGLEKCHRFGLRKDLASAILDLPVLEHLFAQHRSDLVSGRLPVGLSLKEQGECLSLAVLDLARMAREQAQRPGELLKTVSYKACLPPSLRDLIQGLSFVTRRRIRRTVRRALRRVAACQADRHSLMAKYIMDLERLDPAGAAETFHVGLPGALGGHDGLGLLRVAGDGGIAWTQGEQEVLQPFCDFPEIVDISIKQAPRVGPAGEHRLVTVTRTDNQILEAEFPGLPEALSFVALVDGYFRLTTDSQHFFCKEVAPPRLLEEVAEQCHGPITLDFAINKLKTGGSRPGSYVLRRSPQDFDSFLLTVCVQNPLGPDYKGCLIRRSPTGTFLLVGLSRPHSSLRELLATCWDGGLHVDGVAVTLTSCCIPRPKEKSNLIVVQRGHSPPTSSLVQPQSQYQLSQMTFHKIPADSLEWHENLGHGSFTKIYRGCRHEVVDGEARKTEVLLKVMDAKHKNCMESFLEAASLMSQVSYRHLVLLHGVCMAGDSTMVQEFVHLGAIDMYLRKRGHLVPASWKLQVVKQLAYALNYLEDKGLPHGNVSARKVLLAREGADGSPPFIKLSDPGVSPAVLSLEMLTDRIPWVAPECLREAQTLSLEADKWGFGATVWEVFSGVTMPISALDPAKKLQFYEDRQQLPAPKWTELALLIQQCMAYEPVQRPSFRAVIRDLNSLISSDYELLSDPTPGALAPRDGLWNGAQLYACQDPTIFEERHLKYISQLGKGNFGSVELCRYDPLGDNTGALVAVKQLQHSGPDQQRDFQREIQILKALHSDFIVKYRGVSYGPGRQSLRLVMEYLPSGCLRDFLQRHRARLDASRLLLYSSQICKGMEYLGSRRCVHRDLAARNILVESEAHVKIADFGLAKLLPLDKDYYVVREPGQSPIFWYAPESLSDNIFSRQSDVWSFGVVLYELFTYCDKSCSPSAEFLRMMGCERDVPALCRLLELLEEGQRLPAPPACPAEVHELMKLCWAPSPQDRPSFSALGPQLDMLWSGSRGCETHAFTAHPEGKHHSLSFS
Nature of the assay: Inhibition of recombinant GST-tagged human JAK3 catalytic domain (781 to 1124 residues) expressed in baculovirus expression system at 100 nM relative to control. A digest of the protocol:
(§1)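 SelectScreen biochemical kinase profiling service; percent inhibition of each kinase at a single compound concentration of 100 nM.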

Assay [3] has as its system ASPC1. Nature of the assay: Cell cycle arrest in human Aspc-1 cells assessed as accumulation at G0/G1 phase at 2.5 uM after 72 hrs by propidium iodide staining-based flow cytometry (reference value: 39.41%). It counts as functional.
Assay [4] has as its system ASPC1. Nature of the assay: Antiproliferative activity against human Aspc-1 cells assessed as cell viability at 8 uM after 72 hrs by MTT assay (reference value: 97%). It is filed as functional. The conditions noted are these: ASPC1, 72 h, read-out: Activity. In general terms: Formazan colour is commonly taken as a measure of viable cells.
Assay [5] deals with ASPC1. Nature of the assay: Cell cycle arrest in human Aspc-1 cells assessed as accumulation at S phase at 5 uM after 72 hrs by propidium iodide staining-based flow cytometry (reference value: 59.70%). It is filed as functional.
Assay [6] concerns ASPC1. Nature of the assay: Induction of apoptosis in human Aspc-1 cells assessed as viable cells at 5 uM after 72 hrs by Annexin V-FITC/propidium iodide staining-based flow cytometry (reference value: 100%). It counts as functional. To be noted: ASPC1, 72 h, read-out: Activity. An outline of the steps: (§2)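 AsPC-1 cells (3 to 5×10^5 per well) were treated with DMSO solvent control or compound for 72 h in medium with 5% FBS. Cells were then stained with Annexin V-FITC and propidium iodide and analysed by flow cytometry. One representative experiment shown.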

Assay [7] concerns ASPC1. Nature of the assay: Induction of apoptosis in human Aspc-1 cells assessed as late apoptotic cells at 2.5 uM after 72 hrs by Annexin V-FITC/propidium iodide staining-based flow cytometry (reference value: 0%). It counts as functional. An outline of the steps: as §2
Assay [8] relates to Epidermal growth factor receptor (Homo sapiens), P00533 [T790M]. Nature of the assay: Inhibition of recombinant GST-tagged human EGFR cytoplasmic domain (668 to 1210 residues) T790M mutant expressed in baculovirus expression system at 100 nM relative to control. A digest of the protocol:
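Part of a small kinase-panel profile run by an outsourced biochemical profiling service. The test compound was given at a single concentration of 100 nM, and activity was reported as percent inhibition rate.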

The next assay has as its system PANC-1 (human). Nature of the assay: Antiproliferative activity against human PANC-1 cells assessed as cell viability at 8 uM after 72 hrs by MTT assay (reference value: 97%). To be noted: PANC-1, 72 h.
The target of assay [9] is Protein-tyrosine kinase 2-beta (Homo sapiens) (UniProt Q14289). Nature of the assay: Inhibition of recombinant full length GST-tagged human PYK2 cytoplasmic domain expressed in baculovirus expression system at 100 nM relative to control. A digest of the protocol: as §1
Sequence of Protein-tyrosine kinase 2-beta (Homo sapiens) (Q14289 whole entry, looked up, the tested form may be a part): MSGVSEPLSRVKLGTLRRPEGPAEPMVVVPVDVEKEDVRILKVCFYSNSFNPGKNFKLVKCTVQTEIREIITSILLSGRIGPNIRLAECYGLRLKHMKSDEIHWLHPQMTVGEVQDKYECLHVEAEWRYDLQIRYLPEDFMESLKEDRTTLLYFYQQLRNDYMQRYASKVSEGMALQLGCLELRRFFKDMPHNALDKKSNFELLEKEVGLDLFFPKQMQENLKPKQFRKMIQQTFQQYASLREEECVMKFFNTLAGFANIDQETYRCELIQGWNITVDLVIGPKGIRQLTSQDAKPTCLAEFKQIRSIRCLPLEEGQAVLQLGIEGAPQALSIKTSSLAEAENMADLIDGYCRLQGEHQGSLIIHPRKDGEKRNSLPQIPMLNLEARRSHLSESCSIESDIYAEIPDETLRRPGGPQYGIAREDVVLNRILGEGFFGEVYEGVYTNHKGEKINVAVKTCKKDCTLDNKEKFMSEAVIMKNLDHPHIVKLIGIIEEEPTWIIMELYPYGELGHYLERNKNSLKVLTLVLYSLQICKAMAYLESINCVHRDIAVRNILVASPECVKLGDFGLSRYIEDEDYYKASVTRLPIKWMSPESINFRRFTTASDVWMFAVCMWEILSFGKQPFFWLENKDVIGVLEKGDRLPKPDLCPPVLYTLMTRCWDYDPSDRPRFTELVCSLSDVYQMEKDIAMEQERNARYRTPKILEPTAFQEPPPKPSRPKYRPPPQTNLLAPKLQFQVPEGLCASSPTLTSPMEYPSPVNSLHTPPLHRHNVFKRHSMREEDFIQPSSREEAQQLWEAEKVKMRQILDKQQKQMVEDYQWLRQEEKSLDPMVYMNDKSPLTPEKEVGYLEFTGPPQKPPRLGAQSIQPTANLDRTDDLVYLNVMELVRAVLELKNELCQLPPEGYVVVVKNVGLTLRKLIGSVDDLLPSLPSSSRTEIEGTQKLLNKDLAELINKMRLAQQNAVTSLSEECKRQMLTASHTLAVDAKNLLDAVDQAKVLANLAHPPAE
The test system of assay [10] is ASPC1. Nature of the assay: Antiproliferative activity against human Aspc-1 cells assessed as cell viability at 0.5 uM after 72 hrs by MTT assay (reference value: 97%). It is filed as functional. To be noted: ASPC1, 72 h, read-out: Activity.
In assay [11] the test system is ASPC1. Nature of the assay: Induction of apoptosis in human Aspc-1 cells assessed as necrotic cells at 2.5 uM after 72 hrs by Annexin V-FITC/propidium iodide staining-based flow cytometry (reference value: 0%). It is filed as functional. An outline of the steps: as §2
In assay [12] the test system is ASPC1. Nature of the assay: Induction of apoptosis in human Aspc-1 cells assessed as early apoptotic cells at 10 uM after 72 hrs by Annexin V-FITC/propidium iodide staining-based flow cytometry (reference value: 0%). It is filed as functional. An outline of the steps: as §2
Assay [13] deals with ASPC1. Nature of the assay: Antiproliferative activity against human Aspc-1 cells assessed as cell viability at 8 uM after 24 hrs by MTT assay (reference value: 100%). It is filed as functional. To be noted: ASPC1, 24 h, read-out: Activity.
Assay [14] deals with ASPC1. Nature of the assay: Antiproliferative activity against human Aspc-1 cells assessed as cell viability at 4 uM after 72 hrs by MTT assay (reference value: 97%). It is filed as functional. The conditions noted are these: ASPC1, 72 h, read-out: Activity.
The test system of the next assay is BXPC-3. Nature of the assay: Antiproliferative activity against human BxPC3 cells assessed as cell viability at 4 uM after 24 hrs by MTT assay (reference value: 100%). The conditions noted are these: BXPC-3, 24 h, read-out: Activity. It is filed as functional.
The subject of assay [15] is ASPC1. Nature of the assay: Induction of apoptosis in human Aspc-1 cells assessed as necrotic cells at 10 uM after 72 hrs by Annexin V-FITC/propidium iodide staining-based flow cytometry (reference value: 0%). It counts as functional. A digest of the protocol:
as §2

For assay [16], the system named is ASPC1. Nature of the assay: Cell cycle arrest in human Aspc-1 cells assessed as accumulation at S phase at 1 uM after 72 hrs by propidium iodide staining-based flow cytometry (reference value: 59.70%). It counts as functional.
Assay [17] relates to ASPC1. Nature of the assay: Antiproliferative activity against human Aspc-1 cells after 72 hrs by MTT assay. It is filed as functional, cell-based. The conditions noted are these: ASPC1, 72 h. An outline of the steps: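 Cells grown in DMEM with 10% FBS and 1% penicillin-streptomycin at 37 °C, 5% CO2. Seeded at 4,000 to 5,000 cells/well, cultured one day, then exposed to compounds for 72 h at 1.25 to 40 μmol/L, five replicates per concentration. MTT absorbance read at 570 nm. IC50 from five-point dose-response curves; mean of at least three separate experiments.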

Sequence of Epidermal growth factor receptor (Homo sapiens), P00533 [T790M] (P00533 whole entry T790M, the tested form may be a part): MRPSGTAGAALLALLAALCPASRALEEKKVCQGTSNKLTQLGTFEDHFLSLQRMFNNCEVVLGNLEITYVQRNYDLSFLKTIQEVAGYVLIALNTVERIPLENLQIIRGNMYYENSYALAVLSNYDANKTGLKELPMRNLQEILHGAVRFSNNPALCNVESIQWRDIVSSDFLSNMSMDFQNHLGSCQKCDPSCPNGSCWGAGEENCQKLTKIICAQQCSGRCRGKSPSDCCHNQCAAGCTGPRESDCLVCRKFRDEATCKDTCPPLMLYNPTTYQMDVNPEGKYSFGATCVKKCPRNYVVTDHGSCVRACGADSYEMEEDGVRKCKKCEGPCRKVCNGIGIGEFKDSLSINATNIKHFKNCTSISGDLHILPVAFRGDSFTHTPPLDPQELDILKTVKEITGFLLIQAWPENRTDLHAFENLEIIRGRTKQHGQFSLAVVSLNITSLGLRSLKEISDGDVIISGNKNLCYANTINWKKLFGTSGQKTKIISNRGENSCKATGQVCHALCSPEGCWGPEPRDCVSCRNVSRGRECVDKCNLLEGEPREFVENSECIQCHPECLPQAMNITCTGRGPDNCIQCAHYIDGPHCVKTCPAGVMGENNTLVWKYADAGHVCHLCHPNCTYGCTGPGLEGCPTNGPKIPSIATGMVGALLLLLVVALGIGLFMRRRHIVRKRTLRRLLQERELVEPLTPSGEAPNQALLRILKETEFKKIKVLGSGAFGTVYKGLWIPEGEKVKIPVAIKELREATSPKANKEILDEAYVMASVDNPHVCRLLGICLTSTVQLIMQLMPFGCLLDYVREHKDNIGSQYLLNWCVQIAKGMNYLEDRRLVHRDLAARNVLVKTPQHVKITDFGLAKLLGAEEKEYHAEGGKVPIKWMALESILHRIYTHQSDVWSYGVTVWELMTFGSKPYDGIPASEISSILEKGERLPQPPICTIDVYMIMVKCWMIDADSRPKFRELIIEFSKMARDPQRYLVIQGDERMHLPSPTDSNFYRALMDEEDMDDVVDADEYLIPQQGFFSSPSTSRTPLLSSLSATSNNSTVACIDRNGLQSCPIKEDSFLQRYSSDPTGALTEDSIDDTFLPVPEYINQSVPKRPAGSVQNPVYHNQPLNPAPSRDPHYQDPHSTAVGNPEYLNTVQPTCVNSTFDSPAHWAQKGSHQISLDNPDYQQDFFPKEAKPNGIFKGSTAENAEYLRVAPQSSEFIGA

The inhibition is how much of the control response was suppressed. The term IC50 denotes the concentration at which inhibition is half-maximal. The low end stands for inhibition by little substance, the high end for a need for much substance. Regarding `CCOP(=O)(CCCOc1ccc(Nc2ncc([N+](=O)[O-])c(Nc3ccccc3C(=O)NC)n2)cc1)N1CCOCC1` (centres undefined), the Activity in the assay on ASPC1 [1] amounted to 40.06%; with ASPC1 [3], 38.18%; in the assay with ASPC1 [5], 37.82%; with ASPC1 [7] it was 20.7%; in the assay with ASPC1 [11], 2.9%; in the assay on ASPC1 [12], 16.6%. In addition, the values for the Activity with ASPC1 [15] and with ASPC1 [16] were 0.4% and 48.41%, respectively. The inhibition in [2] is 26%; in [8], 45%; in assay [9] it was 71%. In addition, the results for the viability at 8 µM in the assay with ASPC1 [4], in the assay with PANC-1 (human) and with ASPC1 [13] were 16.8%, 18.1% and 56.8%, respectively. Besides, the viability at 5 µM with ASPC1 [6] stood at 40.1%. Also, in the assay with ASPC1 [10], the viability at 0.5 µM was found to be 94.4%. For the same compound, the values for the viability at 4 µM with ASPC1 [14] and in the assay with BXPC-3 were 40.8% and 88.5%, respectively. The compound also showed an IC50 in the assay on ASPC1 [17] of 1660 nM.
